Measured values: ChEMBL document CHEMBL4325920, “Discovery of Clinical Candidate BMS-823778 as an Inhibitor of Human 11β-Hydroxysteroid Dehydrogenase Type 1 (11β-HSD-1)” (ACS Med Chem Lett, 2018)

Tests used:
[1] = Aqueous solubility of the compound at pH 6.5 using crystalline sample; assay type: physicochemical
[2] = Stability of the compound in oxidative solution; assay type: physicochemical
[3] = Stability of the compound in hydrolytic solution; assay type: physicochemical
[4] = Stability of the compound at 50 degC measured after 12 weeks using crystalline solid sample; assay type: physicochemical; settings: 2016 h
[5] = Stability of the compound under high intensity light/UV light measured after 12 weeks using crystalline solid sample; assay type: physicochemical; settings: 2016 h
[6] = Aqueous solubility of the compound at pH 1 using crystalline sample; assay type: physicochemical
[7] = Stability of the compound in aqueous buffer at pH 1.1 to pH 7.4 at 40 degC measured after 1 week; assay type: physicochemical; settings: pH 1.1, 168 h
[8] = Stability of the compound in solid state; assay type: physicochemical
[9] = Oral bioavailability in cynomolgus monkey at 1.47 mg/kg by LC-MS/MS analysis; assay type: ADME, organism-based, Macaca fascicularis; settings: in vivo
In short: (§1)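 Given orally as a homogenized suspension, to mouse and to cynomolgus monkey.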

[10] = target: 11-beta-hydroxysteroid dehydrogenase 1 (Homo sapiens, UniProt P28845); assay: Inhibition of recombinant human 11beta-HSD1 expressed in HEK293 cell microsomes using [3H]cortisone as substrate after 4 hrs by homogeneous immuno-radiometric scintillation proximity assay; assay type: cell-based
Chain of 11-beta-hydroxysteroid dehydrogenase 1 (Homo sapiens, UniProt P28845) (P28845 whole entry): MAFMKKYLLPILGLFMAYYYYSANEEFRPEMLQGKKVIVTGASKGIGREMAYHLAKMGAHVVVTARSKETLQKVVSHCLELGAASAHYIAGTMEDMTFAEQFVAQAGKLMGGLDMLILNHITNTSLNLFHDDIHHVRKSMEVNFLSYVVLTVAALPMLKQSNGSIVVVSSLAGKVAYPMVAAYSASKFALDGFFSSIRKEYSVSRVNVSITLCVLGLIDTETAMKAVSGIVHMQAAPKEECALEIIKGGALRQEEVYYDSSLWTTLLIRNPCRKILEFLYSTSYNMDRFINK

[11] = Protein binding in mouse plasma; assay type: ADME, cell-free; settings: read-out: PPB (converted)
[12] = Inhibition of recombinant cynomolgus monkey 11beta-HSD1 expressed in HEK293 cell microsomes using [3H]cortisone as substrate after 4 hrs by homogeneous immuno-radiometric scintillation proximity assay; parameters: species or system Macaca fascicularis
[13] = Protein binding in cynomolgus monkey plasma; assay type: ADME, cell-free, Macaca fascicularis; settings: read-out: PPB (converted)
[14] = Total plasma clearance in Balb/C mouse at 5 mg/kg, iv by LC-MS/MS analysis; assay type: ADME, organism-based
Cynomolgus monkey = assay: In-vivo inhibition of 11beta-HSD1 in po cynomolgus monkey assessed as reduction in conversion of dehydrocorticosterone to corticosterone pretreated for 30 to 60 mins followed by dehydrocorticosterone addition and measured after 30 to 120 mins by enzyme immunosorbent assay; assay type: functional; settings: Macaca fascicularis
[15] = Stability in human microsomes assessed as parent compound remaining after 30 mins; assay type: ADME, Microsome; settings: read-out: Stability
Cytochrome P450 2C9 = Cytochrome P450 2C9 (Homo sapiens, UniProt P11712); assay: Inhibition of human CYP2C9; assay type: ADME
Chain of Cytochrome P450 2C9 (P11712 whole entry): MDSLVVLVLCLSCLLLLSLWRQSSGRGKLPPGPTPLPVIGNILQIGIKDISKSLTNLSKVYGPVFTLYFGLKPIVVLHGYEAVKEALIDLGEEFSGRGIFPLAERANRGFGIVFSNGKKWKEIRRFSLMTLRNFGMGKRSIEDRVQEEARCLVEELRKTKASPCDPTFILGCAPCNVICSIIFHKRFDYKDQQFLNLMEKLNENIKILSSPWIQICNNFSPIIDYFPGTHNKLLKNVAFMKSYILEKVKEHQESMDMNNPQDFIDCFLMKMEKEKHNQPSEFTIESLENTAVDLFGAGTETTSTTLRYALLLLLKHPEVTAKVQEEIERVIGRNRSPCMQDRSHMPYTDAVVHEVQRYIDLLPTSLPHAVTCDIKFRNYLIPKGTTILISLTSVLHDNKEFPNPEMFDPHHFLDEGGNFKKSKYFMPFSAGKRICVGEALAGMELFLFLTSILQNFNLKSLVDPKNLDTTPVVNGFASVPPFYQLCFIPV

Cytochrome P450 3A4 = Cytochrome P450 3A4 (Homo sapiens, UniProt P08684); assay: Inhibition of human CYP3A4; assay type: ADME
Chain of Cytochrome P450 3A4 (P08684 whole entry): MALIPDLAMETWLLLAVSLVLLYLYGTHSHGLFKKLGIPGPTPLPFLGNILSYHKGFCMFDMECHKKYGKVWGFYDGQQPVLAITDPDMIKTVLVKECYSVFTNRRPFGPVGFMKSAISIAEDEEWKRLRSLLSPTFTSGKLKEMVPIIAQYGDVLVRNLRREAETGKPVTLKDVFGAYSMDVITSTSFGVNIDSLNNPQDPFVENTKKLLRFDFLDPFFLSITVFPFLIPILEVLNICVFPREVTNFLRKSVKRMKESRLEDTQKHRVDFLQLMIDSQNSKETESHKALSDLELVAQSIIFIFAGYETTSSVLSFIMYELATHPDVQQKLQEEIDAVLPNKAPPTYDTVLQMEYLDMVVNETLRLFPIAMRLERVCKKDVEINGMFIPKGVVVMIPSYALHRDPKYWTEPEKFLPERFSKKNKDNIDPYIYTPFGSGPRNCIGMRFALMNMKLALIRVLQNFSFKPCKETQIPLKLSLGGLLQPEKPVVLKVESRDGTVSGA

Mus musculus [16] = assay: Selectivity ratio of ED50 for inhibition of 11beta-HSD1 in po dosed diet induced obese mouse to ED50 for ex vivo inhibition of 11beta-HSD1 in diet induced obese mouse adipose tissue administered via oral gavage; assay type: functional
[17] = Stability in cynomolgus monkey microsomes assessed as parent compound remaining after 30 mins; assay type: ADME, Macaca fascicularis, Microsome; settings: read-out: Stability
[18] = target: T1, Nuclear receptor subfamily 1 group I member 2 (Homo sapiens, UniProt O75469); assay: Activation of PXR (unknown origin); assay type: ADME
T1 sequence (O75469 whole entry): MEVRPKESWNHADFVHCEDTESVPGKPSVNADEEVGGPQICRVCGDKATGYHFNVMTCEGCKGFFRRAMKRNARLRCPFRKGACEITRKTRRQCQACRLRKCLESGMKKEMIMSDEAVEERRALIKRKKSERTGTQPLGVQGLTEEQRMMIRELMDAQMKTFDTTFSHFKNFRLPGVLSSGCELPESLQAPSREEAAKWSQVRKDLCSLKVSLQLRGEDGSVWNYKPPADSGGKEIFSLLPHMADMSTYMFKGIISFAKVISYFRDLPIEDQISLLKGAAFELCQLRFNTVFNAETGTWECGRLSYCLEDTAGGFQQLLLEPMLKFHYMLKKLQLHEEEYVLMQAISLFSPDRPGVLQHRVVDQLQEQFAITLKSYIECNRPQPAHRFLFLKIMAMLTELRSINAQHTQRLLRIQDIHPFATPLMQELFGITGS

[19] = Toxicity in cynomolgus monkey assessed as emesis up to 100 mg/kg, po administered as single dose; assay type: organism-based, Macaca fascicularis; settings: in vivo
hERG (KCNH2) [20] = target: T2, hERG (KCNH2) (Homo sapiens, UniProt Q12809); assay: Inhibition of human ERG at 10 uM by whole-cell patch clamp method relative to control
T2 sequence (Q12809 whole entry): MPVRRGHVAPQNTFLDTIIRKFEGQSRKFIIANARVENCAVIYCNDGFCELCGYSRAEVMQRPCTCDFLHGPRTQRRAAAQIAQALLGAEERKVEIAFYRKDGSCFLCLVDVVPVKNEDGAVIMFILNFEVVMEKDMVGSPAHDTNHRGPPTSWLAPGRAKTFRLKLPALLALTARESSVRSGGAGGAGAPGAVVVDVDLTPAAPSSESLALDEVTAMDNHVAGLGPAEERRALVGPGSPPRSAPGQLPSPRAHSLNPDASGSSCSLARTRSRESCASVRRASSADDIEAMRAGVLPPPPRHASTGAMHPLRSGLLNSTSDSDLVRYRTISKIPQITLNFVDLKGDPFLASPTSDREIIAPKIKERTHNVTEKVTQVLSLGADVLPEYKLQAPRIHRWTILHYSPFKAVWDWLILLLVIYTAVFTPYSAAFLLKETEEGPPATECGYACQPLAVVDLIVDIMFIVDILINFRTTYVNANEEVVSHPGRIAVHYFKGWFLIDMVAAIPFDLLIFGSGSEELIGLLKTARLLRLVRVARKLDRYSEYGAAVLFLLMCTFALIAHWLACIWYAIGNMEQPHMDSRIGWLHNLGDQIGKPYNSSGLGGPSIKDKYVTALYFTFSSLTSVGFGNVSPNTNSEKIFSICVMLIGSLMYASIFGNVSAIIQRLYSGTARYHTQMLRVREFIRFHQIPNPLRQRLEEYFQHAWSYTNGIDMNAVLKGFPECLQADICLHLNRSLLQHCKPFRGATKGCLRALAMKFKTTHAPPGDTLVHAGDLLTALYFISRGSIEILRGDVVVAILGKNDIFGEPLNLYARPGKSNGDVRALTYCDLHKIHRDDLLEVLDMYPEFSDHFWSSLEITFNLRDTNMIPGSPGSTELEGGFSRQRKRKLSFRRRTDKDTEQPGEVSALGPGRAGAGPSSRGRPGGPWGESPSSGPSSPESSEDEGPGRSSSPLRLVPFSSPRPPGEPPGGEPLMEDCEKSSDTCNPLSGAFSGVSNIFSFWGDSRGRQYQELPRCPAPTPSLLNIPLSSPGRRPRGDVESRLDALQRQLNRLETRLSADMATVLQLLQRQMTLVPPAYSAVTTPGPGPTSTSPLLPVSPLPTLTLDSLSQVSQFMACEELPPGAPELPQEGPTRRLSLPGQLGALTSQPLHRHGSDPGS

[21] = Oral bioavailability in Balb/C mouse at 10 mg/kg by LC-MS/MS analysis; assay type: ADME, organism-based; settings: in vivo; in short: as §1
Cytochrome P450 2C19 = Cytochrome P450 2C19 (Homo sapiens, UniProt P33261); assay: Inhibition of human CYP2C19; assay type: ADME
Chain of Cytochrome P450 2C19 (P33261 whole entry): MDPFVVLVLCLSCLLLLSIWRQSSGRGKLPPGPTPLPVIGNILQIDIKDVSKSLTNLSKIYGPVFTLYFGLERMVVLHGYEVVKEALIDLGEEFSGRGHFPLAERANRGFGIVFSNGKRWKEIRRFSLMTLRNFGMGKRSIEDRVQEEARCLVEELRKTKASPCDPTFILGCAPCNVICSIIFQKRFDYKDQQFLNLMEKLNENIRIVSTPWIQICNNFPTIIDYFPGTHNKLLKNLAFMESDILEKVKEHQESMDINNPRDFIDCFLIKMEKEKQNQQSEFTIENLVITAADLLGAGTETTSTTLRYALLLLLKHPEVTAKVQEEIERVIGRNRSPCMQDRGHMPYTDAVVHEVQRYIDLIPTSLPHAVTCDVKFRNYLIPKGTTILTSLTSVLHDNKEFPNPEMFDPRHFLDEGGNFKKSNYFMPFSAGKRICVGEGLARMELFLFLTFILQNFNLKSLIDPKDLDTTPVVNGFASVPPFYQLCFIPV

hERG (KCNH2) [22] = target: T2, hERG (KCNH2); assay: Inhibition of human ERG at 30 uM by whole-cell patch clamp method relative to control
[23] = Permeability of the compound by PAMPA; assay type: ADME; settings: read-out: permeability
[24] = Stability in rat microsomes assessed as parent compound remaining after 30 mins; assay type: ADME, Microsome; settings: read-out: Stability
[25] = Toxicity in mouse up to 100 mg/kg, po administered as single dose; assay type: organism-based; settings: in vivo
[26] = Stability in mouse microsomes assessed as parent compound remaining after 30 mins; assay type: ADME, Microsome; settings: read-out: Stability
[27] = Efflux ratio of permeability from basolateral to apical side over apical to basolateral side in human Caco2 cells at 3 uM; settings: caco-2, 3 µM
[28] = Genotoxicity in Escherichia coli by SOS chromotest; assay type: toxicity
[29] = Total plasma clearance in cynomolgus monkey at 1 mg/kg, iv by LC-MS/MS analysis; assay type: ADME, organism-based, Macaca fascicularis
[30] = Selectivity ratio of ED50 for inhibition of 11beta-HSD1 in po dosed diet induced obese mouse to ED50 for inhibition of 11beta-HSD1 in po cynomolgus monkey; assay type: functional
Mus musculus [31] = assay: Ex vivo inhibition of 11beta-HSD1 in diet induced obese mouse adipose tissue assessed as reduction in conversion of dehydrocorticosterone to corticosterone administered via oral gavage pretreated for 3 hrs followed by dehydrocorticosterone addition by LC-MS analysis; assay type: functional
[32] = Genotoxicity in Salmonella typhimurium by Ames test; assay type: toxicity; settings: salmonella enterica subsp. enterica serovar typhimurium
[33] = Protein binding in human plasma; assay type: ADME, cell-free; settings: read-out: PPB (converted)
[34] = Ratio of drug level in adipose tissue to plasma in diet induced obese mouse administered via oral gavage; assay type: ADME; settings: adipose tissue and plasma
[35] = Volume of distribution at steady state in cynomolgus monkey at 1 mg/kg, iv by LC-MS/MS analysis; assay type: ADME, organism-based, Macaca fascicularis; settings: in vivo, read-out: Vdss
Cytochrome P450 1A2 = target: T3, Cytochrome P450 1A2 (Homo sapiens, UniProt P05177); assay: Inhibition of human CYP1A2; assay type: ADME
T3 sequence (P05177 whole entry): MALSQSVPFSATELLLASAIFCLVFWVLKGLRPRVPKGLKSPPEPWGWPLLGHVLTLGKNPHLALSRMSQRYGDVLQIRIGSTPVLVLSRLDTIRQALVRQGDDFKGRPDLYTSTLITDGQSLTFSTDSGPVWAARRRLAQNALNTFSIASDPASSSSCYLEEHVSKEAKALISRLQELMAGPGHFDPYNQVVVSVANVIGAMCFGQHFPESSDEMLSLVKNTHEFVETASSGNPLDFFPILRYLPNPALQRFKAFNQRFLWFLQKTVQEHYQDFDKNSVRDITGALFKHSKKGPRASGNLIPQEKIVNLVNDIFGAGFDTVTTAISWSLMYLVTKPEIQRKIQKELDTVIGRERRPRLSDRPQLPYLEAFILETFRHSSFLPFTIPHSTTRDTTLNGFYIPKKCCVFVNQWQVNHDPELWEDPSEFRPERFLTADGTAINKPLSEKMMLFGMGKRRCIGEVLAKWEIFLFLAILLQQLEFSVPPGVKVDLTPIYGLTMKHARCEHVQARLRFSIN

[36] = Ratio of drug level in liver to plasma in diet induced obese mouse administered via oral gavage; assay type: ADME; settings: liver and plasma
[37] = target: 11-beta-hydroxysteroid dehydrogenase 1 (Mus musculus, UniProt P50172); assay: Inhibition of recombinant mouse 11beta-HSD1 expressed in HEK293 cell microsomes using [3H]cortisone as substrate after 4 hrs by homogeneous immuno-radiometric scintillation proximity assay
Chain of 11-beta-hydroxysteroid dehydrogenase 1 (Mus musculus, UniProt P50172) (P50172 whole entry): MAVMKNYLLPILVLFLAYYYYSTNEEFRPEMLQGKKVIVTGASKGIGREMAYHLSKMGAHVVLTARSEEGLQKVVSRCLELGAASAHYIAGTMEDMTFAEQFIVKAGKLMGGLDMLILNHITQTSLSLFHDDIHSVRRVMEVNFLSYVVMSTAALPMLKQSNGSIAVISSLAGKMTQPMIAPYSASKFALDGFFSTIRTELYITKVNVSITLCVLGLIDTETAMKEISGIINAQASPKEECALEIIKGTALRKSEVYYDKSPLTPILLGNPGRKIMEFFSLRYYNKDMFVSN

Cytochrome P450 2D6 = Cytochrome P450 2D6 (Homo sapiens, UniProt P10635); assay: Inhibition of human CYP2D6; assay type: ADME
Chain of Cytochrome P450 2D6 (P10635 whole entry): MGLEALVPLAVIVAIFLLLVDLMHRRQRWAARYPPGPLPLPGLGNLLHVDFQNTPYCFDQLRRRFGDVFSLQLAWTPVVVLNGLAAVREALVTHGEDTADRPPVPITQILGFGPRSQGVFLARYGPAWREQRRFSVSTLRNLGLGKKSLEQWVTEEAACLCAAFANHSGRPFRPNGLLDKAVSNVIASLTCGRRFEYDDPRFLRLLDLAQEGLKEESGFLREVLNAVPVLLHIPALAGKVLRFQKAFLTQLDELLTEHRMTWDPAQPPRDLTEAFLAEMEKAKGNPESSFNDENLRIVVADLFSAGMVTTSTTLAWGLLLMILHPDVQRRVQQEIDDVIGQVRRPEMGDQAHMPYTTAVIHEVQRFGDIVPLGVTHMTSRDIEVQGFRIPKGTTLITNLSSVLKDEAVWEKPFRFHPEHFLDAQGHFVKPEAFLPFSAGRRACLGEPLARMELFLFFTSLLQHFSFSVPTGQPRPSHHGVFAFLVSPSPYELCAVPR

[38] = Volume of distribution at steady state in Balb/C mouse at 5 mg/kg, iv by LC-MS/MS analysis; assay type: ADME, organism-based; settings: in vivo, read-out: Vdss
Mus musculus [39] = assay: In-vivo inhibition of 11beta-HSD1 in po dosed diet induced obese mouse assessed as reduction in conversion of dehydrocorticosterone to corticosterone pretreated for 30 to 60 mins followed by dehydrocorticosterone addition and measured after 30 to 120 mins by enzyme immunosorbent assay; assay type: functional

In the case of `CC(C)(O)c1cccn2c(C3(c4ccc(Cl)cc4)CC3)nnc12.Cl` [BMS-823778], the solubility thermodynamic [1] is reported as 0.5 mg/mL, the Stability [2] is reported as “Stable” and the Stability [3] is reported as “Stable”. For the same molecule, the Stability [4] was “Stable”, the Stability [5] was “Stable” and the solubility thermodynamic [6] was 220 mg/mL. The Stability [7] was “Stable” and the Stability [8] was “Stable”.

For `CC(C)(O)c1cccn2c(C3(c4ccc(Cl)cc4)CC3)nnc12` [BMS-823778 FREE BASE], the bioavailability [9] was 100%, the Ki [10] was 0.0009 µM and the fraction unbound [11] was 0.13. For the same molecule, the Ki [12] was 0.007 µM, the fraction unbound [13] was 0.16 and the clearance [14] was 2.3 mL/min/kg. It also gave an ED50 (Cynomolgus monkey) of 0.6 mg/kg, a remaining at 0.5 h [15] of 96 to 100% and an IC50 (Cytochrome P450 2C9) greater than 30 µM. The IC50 (Cytochrome P450 3A4) was greater than 30 µM, the “Ratio ED50” value (Mus musculus [16]) was 6.5 and the remaining at 0.5 h [17] was 96 to 100%. For the same molecule, the EC50 [18] was greater than 50 µM, the Activity [19] was “Toxic” and the inhibition at 10 µM (hERG (KCNH2) [20]) was 19.8%. For the same molecule, the bioavailability [21] was 44%, the IC50 (Cytochrome P450 2C19) was greater than 30 µM and the inhibition at 30 µM (hERG (KCNH2) [22]) was 31.2%. The Papp [23] was greater than 50 ×10⁻⁶ cm/s, the remaining at 0.5 h [24] was 96 to 100% and the Activity [25] was “Non-Toxic”. For the same molecule, the remaining at 0.5 h [26] was 96 to 100%, the Ratio [27] was less than 2 and the Activity [28] was “Non-Toxic”. For the same molecule, the clearance [29] was 1.2 mL/min/kg, the “Ratio ED50” value [30] was 57 and the ED50 (Mus musculus [31]) was 5.2 mg/kg. The Activity [32] was “Non-Toxic”, the fraction unbound [33] was 0.15 and the Kp [34] was 2.5. It also gave a Vd [35] of 2.3 L/kg, an IC50 (Cytochrome P450 1A2) greater than 30 µM and a Kp [36] of 3.5. For the same molecule, the IC50 [37] was 0.6 µM, the Ki [37] was 0.38 µM and the IC50 (Cytochrome P450 2D6) was greater than 30 µM. It also gave a Vd [38] of 1.2 L/kg and an ED50 (Mus musculus [39]) of 34 mg/kg.
